According to ChEMBL document CHEMBL3611989, “Discovery and characterization of aryl isonitriles as a new class of compounds versus methicillin- and vancomycin-resistant Staphylococcus aureus” (Eur J Med Chem, 2015):
≈ marks a conversion by molar mass, not a printed value.

Experiments:
Staphylococcus aureus [1] = test: Antimicrobial activity against methicillin-sensitive Staphylococcus aureus NRS72 assessed as reduction in bacterial growth incubated for 18 to 20 hrs at 37 degC by broth microdilution method; assay type: functional
Method in brief: (§1)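 Modified CLSI broth microdilution. Bacterial suspension of about 1 × 10^5 CFU/mL in tryptic soy broth. Each agent was added in triplicate to the first row and serially diluted down the plate. Plates were incubated at 37 °C for 18-20 h. MIC was read as the lowest concentration with no visible growth.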

Staphylococcus aureus [2] = test: Antimicrobial activity against methicillin-resistant Staphylococcus aureus USA100 assessed as reduction in bacterial growth incubated for 18 to 20 hrs at 37 degC by broth microdilution method; assay type: functional; method in brief: as §1
Staphylococcus aureus [3] = test: Antimicrobial activity against vancomycin-intermediate-resistant Staphylococcus aureus NRS1 assessed as reduction in bacterial growth incubated for 18 to 20 hrs at 37 degC by broth microdilution method; assay type: functional; method in brief: as §1
Staphylococcus aureus [4] = test: Antimicrobial activity against methicillin-resistant Staphylococcus aureus USA200 assessed as reduction in bacterial growth incubated for 18 to 20 hrs at 37 degC by broth microdilution method; assay type: functional; method in brief: as §1
Staphylococcus aureus [5] = test: Antimicrobial activity against methicillin-resistant Staphylococcus aureus USA500 assessed as reduction in bacterial growth incubated for 18 to 20 hrs at 37 degC by broth microdilution method; assay type: functional; method in brief: as §1
Staphylococcus aureus [6] = test: Antimicrobial activity against methicillin-resistant Staphylococcus aureus USA700 assessed as reduction in bacterial growth incubated for 18 to 20 hrs at 37 degC by broth microdilution method; assay type: functional; method in brief: as §1
Staphylococcus aureus [7] = test: Antimicrobial activity against methicillin-resistant Staphylococcus aureus USA300 assessed as reduction in bacterial growth incubated for 18 to 20 hrs at 37 degC by broth microdilution method; assay type: functional; method in brief: as §1
Staphylococcus aureus [8] = test: Antimicrobial activity against vancomycin-resistant Staphylococcus aureus VRS2 assessed as reduction in bacterial growth incubated for 18 to 20 hrs at 37 degC by broth microdilution method; assay type: functional; method in brief: as §1
Staphylococcus aureus [9] = test: Antimicrobial activity against methicillin-resistant Staphylococcus aureus NRS119 assessed as reduction in bacterial growth incubated for 18 to 20 hrs at 37 degC by broth microdilution method; assay type: functional; method in brief: as §1
J774 [10] = assay type: cell-based; details: mouse, j774, 2 h, 128 µM
J774 [11] = test: Cytotoxicity against mouse J774 cells assessed as reduction in cell viability at 64 uM incubated for 2 hrs by MTS assay; assay type: cell-based; details: j774, 2 h
Method in brief: (§2)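 Murine J774 macrophages grown in DMEM with 10% FBS at 37 °C, 5% CO2. Compounds were tested in triplicate at 16, 32, 64 and 128 μM for 2 h, with DMSO-matched vehicle controls. MTS reagent was then added and absorbance read at OD490. Viability is given as percent of DMSO-treated cells (mean of triplicate ± standard deviation), compared by paired t-test (P < 0.05).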

J774 [12] = test: Cytotoxicity against mouse J774 cells assessed as reduction in cell viability at 32 uM incubated for 2 hrs by MTS assay; assay type: cell-based; details: j774, 2 h; method in brief: as §2

Structure (SMILES)	MIC (Staphylococcus aureus [1])	MIC (Staphylococcus aureus [2])	MIC (Staphylococcus aureus [3])	MIC (Staphylococcus aureus [4])	MIC (Staphylococcus aureus [5])	MIC (Staphylococcus aureus [6])	MIC (Staphylococcus aureus [7])	MIC (Staphylococcus aureus [8])	MIC (Staphylococcus aureus [9])	Activity (J774 [10])	Activity (J774 [11])	Activity (J774 [12])
[C-]#[N+]c1ccccc1-c1ccccc1	> 128 µM	16 µM (≈ 2.87 µg/mL)	8 µM (≈ 1.43 µg/mL)	16 µM (≈ 2.87 µg/mL)	> 128 µM	16 µM (≈ 2.87 µg/mL)	> 128 µM	> 128 µM	> 128 µM	–	–	–
[C-]#[N+]c1ccccc1CP(=O)(OCC)OCC	> 128 µM	> 128 µM	128 µM (≈ 32.4 µg/mL)	128 µM (≈ 32.4 µg/mL)	> 128 µM	> 128 µM	> 128 µM	> 128 µM	> 128 µM	–	–	–
[C-]#[N+]c1ccccc1/C=C(\C)c1ccccc1	8 µM (≈ 1.75 µg/mL)	8 µM (≈ 1.75 µg/mL)	4 µM (≈ 0.877 µg/mL)	64 µM (≈ 14 µg/mL)	> 128 µM	16 µM (≈ 3.51 µg/mL)	> 128 µM	> 128 µM	> 128 µM	–	–	–
[C-]#[N+]c1ccccc1/C=C(\CCC)c1ccccc1	16 µM (≈ 3.96 µg/mL)	16 µM (≈ 3.96 µg/mL)	8 µM (≈ 1.98 µg/mL)	16 µM (≈ 3.96 µg/mL)	16 µM (≈ 3.96 µg/mL)	16 µM (≈ 3.96 µg/mL)	32 µM (≈ 7.91 µg/mL)	32 µM (≈ 7.91 µg/mL)	32 µM (≈ 7.91 µg/mL)	–	–	–
[C-]#[N+]c1ccccc1/C=C(\CCCC)c1ccccc1	32 µM (≈ 8.36 µg/mL)	32 µM (≈ 8.36 µg/mL)	16 µM (≈ 4.18 µg/mL)	32 µM (≈ 8.36 µg/mL)	32 µM (≈ 8.36 µg/mL)	16 µM (≈ 4.18 µg/mL)	> 128 µM	64 µM (≈ 16.7 µg/mL)	> 128 µM	–	–	–
[C-]#[N+]c1ccccc1C=C(c1ccccc1)c1ccccc1	8 µM (≈ 2.25 µg/mL)	8 µM (≈ 2.25 µg/mL)	4 µM (≈ 1.13 µg/mL)	8 µM (≈ 2.25 µg/mL)	8 µM (≈ 2.25 µg/mL)	4 µM (≈ 1.13 µg/mL)	16 µM (≈ 4.5 µg/mL)	16 µM (≈ 4.5 µg/mL)	16 µM (≈ 4.5 µg/mL)	–	–	–
[C-]#[N+]c1ccccc1/C=C(\CC)c1ccc(F)cc1	8 µM (≈ 2.01 µg/mL)	16 µM (≈ 4.02 µg/mL)	8 µM (≈ 2.01 µg/mL)	16 µM (≈ 4.02 µg/mL)	16 µM (≈ 4.02 µg/mL)	8 µM (≈ 2.01 µg/mL)	32 µM (≈ 8.04 µg/mL)	32 µM (≈ 8.04 µg/mL)	64 µM (≈ 16.1 µg/mL)	–	–	–
[C-]#[N+]c1ccccc1/C=C(\CC)c1ccc(C(F)(F)F)cc1	8 µM (≈ 2.41 µg/mL)	–	8 µM (≈ 2.41 µg/mL)	–	–	–	32 µM (≈ 9.64 µg/mL)	16 µM (≈ 4.82 µg/mL)	64 µM (≈ 19.3 µg/mL)	–	–	–
[C-]#[N+]c1ccccc1/C=C(\CC)c1ccc(OC)cc1	–	–	4 µM (≈ 1.05 µg/mL)	–	–	4 µM (≈ 1.05 µg/mL)	16 µM (≈ 4.21 µg/mL)	8 µM (≈ 2.11 µg/mL)	> 128 µM	Toxic	Toxic	Non-toxic
[C-]#[N+]c1ccccc1/C=C(\CC)c1cccc(C(F)(F)F)c1	4 µM (≈ 1.21 µg/mL)	4 µM (≈ 1.21 µg/mL)	2 µM (≈ 0.603 µg/mL)	–	–	2 µM (≈ 0.603 µg/mL)	> 128 µM	8 µM (≈ 2.41 µg/mL)	–	Toxic	Toxic	Non-toxic
[C-]#[N+]c1ccccc1/C=C/c1cccc(C(F)(F)F)c1	2 µM (≈ 0.547 µg/mL)	4 µM (≈ 1.09 µg/mL)	2 µM (≈ 0.547 µg/mL)	4 µM (≈ 1.09 µg/mL)	–	4 µM (≈ 1.09 µg/mL)	–	8 µM (≈ 2.19 µg/mL)	–	Toxic	Non-toxic	Non-toxic
[C-]#[N+]c1ccccc1/C=C/c1ccc(CCCC)cc1	> 128 µM	–	–	> 128 µM	> 128 µM	–	> 128 µM	> 128 µM	> 128 µM	–	–	–
[C-]#[N+]c1ccccc1/C=C/c1ccc([N+](=O)[O-])cc1	2 µM (≈ 0.501 µg/mL)	4 µM (≈ 1 µg/mL)	4 µM (≈ 1 µg/mL)	4 µM (≈ 1 µg/mL)	–	–	–	8 µM (≈ 2 µg/mL)	16 µM (≈ 4 µg/mL)	Toxic	Toxic	Toxic
[C-]#[N+]c1ccccc1C=C1CCCCC1	8 µM (≈ 1.58 µg/mL)	16 µM (≈ 3.16 µg/mL)	4 µM (≈ 0.789 µg/mL)	64 µM (≈ 12.6 µg/mL)	> 128 µM	16 µM (≈ 3.16 µg/mL)	> 128 µM	> 128 µM	> 128 µM	–	–	–
[C-]#[N+]c1cccc(/C=C/c2ccccn2)c1	64 µM (≈ 13.2 µg/mL)	32 µM (≈ 6.6 µg/mL)	128 µM (≈ 26.4 µg/mL)	64 µM (≈ 13.2 µg/mL)	64 µM (≈ 13.2 µg/mL)	64 µM (≈ 13.2 µg/mL)	32 µM (≈ 6.6 µg/mL)	128 µM (≈ 26.4 µg/mL)	128 µM (≈ 26.4 µg/mL)	–	–	–
